ROMK primary: human ROMK K+ channel modulation, primary screen; P48048; Tet-inducible ROMK, thallium flux fluorescence; actives lie on both sides; B-score at 10 µM; 130,000 tested, 2% active;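 active = signal ratio slope over the read window, or its plate-corrected B-score, at least 3 SD from the plate mean, either direction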;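 also: B-score of the F/F0 ratio slope over 7 to 12 s after thallium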
Target sequence (P48048 whole entry, looked up): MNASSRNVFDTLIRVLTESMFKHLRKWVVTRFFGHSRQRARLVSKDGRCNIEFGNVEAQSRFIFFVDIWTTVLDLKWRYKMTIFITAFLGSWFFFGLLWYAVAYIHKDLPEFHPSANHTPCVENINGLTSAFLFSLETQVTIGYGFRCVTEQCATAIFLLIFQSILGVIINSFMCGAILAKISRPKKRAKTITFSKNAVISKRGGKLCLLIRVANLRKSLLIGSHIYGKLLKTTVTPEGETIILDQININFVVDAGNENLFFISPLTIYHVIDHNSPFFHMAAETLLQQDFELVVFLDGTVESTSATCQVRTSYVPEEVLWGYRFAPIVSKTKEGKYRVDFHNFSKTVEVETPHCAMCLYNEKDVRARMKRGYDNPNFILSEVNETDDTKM
Pf gamet viab: kills late stage P. falciparum gametocytes. P. falciparum stage V gametocytes, ATP luminescence, 24 h. inhibition, % at 10.9 µM. 150,000 tested, 0.065% active. AID 743093;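 active = inhibition above the mean plus 3 SD of compounds within the control limits, set per campaign, cut at about 38% in these data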;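 also: 0% = DMSO wells and 100% = medium only without gametocytes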
Calb biofilm kill: mixture kills Candida albicans biofilm cells. C. albicans biofilm persisters + clotrimazole, fluorescence viability; primary screen in compound mixtures of four per well. inhibition, % at 7.6 µM. AID 1242. 120,000 tested, 0.02% active;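 active = inhibition above 30.3% in the primary screen of four-compound pools, then above 30% when the compound was retested; inconclusive = passed the primary limit but could not be retested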;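 also: compounds exposed to preformed 24 h biofilms for 48 h; 0% = untreated biofilm control and 100% = clotrimazole plus chlorhexidine kill blank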
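Probe or stimulus – Clotrimazole 50 µg/mL co-treatment · System – C. albicans biofilms · Schedule – 24 h biofilm formation, then 48 h compound exposure, 37 °C · Evaluation – percent inhibition of biofilm viability · Technique – 2-h Alamar Blue fluorescence, 535/590 nm excitation/emission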
ROMK retest: human ROMK channel modulation, retest confirmation; 3,000 tested, 54% active; normalized thallium flux (F/F0 slope) at 10 µM; ROMK thallium flux, fluorescence ratio; hits give low values; shares compounds with ROMK primary; AID 1917;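 active = Flux at 10 µM at least 3 SD below or above vehicle control mean in one or both replicates; inconclusive = no clear call, values can overlap the other calls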
An asterisk follows results filed as active; ? = inconclusive; . = no result given. Shown is part of a subset that was picked to be rich in hits.

SMILES | ROMK primary | Pf gamet viab | Calb biofilm kill | others
CCN(CC)c1ccc(C=C2C(=O)N(C)C(=S)N(C)C2=O)o1 | -1.1 | -1 | 4
CCOC(=O)c1nc2ccccc2c(=O)n1-c1ccc(C)cc1 | 0.41 | -30 | .
O=C1NC(=O)N(c2ccccc2)C(=O)/C1=C/c1coc2ccc(O)cc2c1=O | . | 23 | 11
CSc1ccccc1C(=O)C1CCCN(Cc2ccn[nH]2)C1 (stereo not given) | 0.26 | 20 | 4
CCN1CCN(S(=O)(=O)c2cnc(Cl)c(Br)c2)CC1 | . | . | 11
Cc1ccc(OCC(=O)N2CCN(Cc3ccc([N+](=O)[O-])cc3)CC2)cc1 | . | 8 | 9
CCCCCCCSc1cc(OC)c(CCNC)cc1OC | -3.1 | 2 | .
COC(=O)C1=C(c2ccc(OC)c(OC)c2)C[C@@H]2CC[C@H]1N2C(=O)N1CCc2cc(OC)c(OC)cc2C1 | . | -23 | .
O=C(Cn1c(NCCCl)nc2ccccc21)c1ccc(Br)cc1 | . | -3 | .
COC(=O)C(Cc1ccc(N(CCCl)CCCl)cc1)N=Cc1ccccc1O (stereo not given) | . | 2 | .
O=C1NC(=O)N(c2ccc3c(c2)OCO3)C(=O)/C1=C/c1ccc(N2CCCCC2)o1 | -3.6* | . | .
O=C(c1cccn2c(=O)c3cc(Br)ccc3nc12)N1CCC2(CC1)OCCO2 | 0.13 | . | .
COC(=O)C1=C(c2c(C)noc2C)C[C@@H]2CC[C@H]1N2C(=O)NCc1ccc(F)cc1 | . | -14 | .
O=c1[nH]c(=O)n(Cc2ccccc2Cl)c(O)c1/C=C1/C=CC=N1 | 2.6* | 2 | 2 | ROMK retest=?
NP(=O)(OCCCCc1ccccc1)Oc1ccccc1Cl (stereo not given) | . | 2 | .
CCS(=O)(=O)NC(C)c1nnc2n1-c1ccc(Br)cc1C(c1ccccc1Cl)=NC2 (stereo not given) | . | 8 | .
Cc1ccc(OCC(=O)N2CCN(CC3CC4C=CC3C4)CC2)cc1 (stereo not given) | -2.1* | . | . | ROMK retest=0.067*
Cn1c(O)c(/C=N/N2CCOCC2)c(=O)n(C)c1=S | . | -1 | 18
COC1CC(OC2CCC3(C)C(CCC4C3CCC3(C)C(C5=CC(=O)OC5)C(OC(C)=O)CC43O)C2)OC(C)C1OC1OC(COC2OC(CO)C(O)C(O)C2O)C(O)C(O)C1O (stereo not given) | . | . | 15 | ROMK retest=?
C[N+](C)(N)CCOC(=O)C(O)(c1ccccc1)C1CCCCC1 (stereo not given) | . | 14 | .
C=CCn1c(O)c(/C=C2/C=CC=N2)c(=O)[nH]c1=O | . | 3 | 8
NP(=O)(Oc1ccccc1Cl)Oc1ccccc1Cl | -3.1* | . | 12 | ROMK retest=0.064*
CCOC(=O)c1nc2ccccc2c(=O)n1-c1cccc(C)c1 | 1.1* | 6 | .
CCOC(=O)c1ccc2[nH]c(-c3ccc(S(=O)(=O)F)cc3)cc(=O)c2c1 | . | . | 6
Cc1cccn2c(=O)c3cc(C(=O)N4CCC5(CC4)OCCO5)n(C)c3nc12 | 5.3* | . | . | ROMK retest=0.094
SMILES | ROMK primary | Pf gamet viab | Calb biofilm kill | others
C=CCN1CCc2cccc3c2[C@H]1Cc1ccc(O)c(O)c1-3 | . | -1 | .
CCCN1CC(C)C(OC(C)=O)(c2ccccc2)CC1C (stereo not given) | . | . | 9
CC1CC(OC(=O)c2ccccc2)(c2ccccc2)C(C)CN1C (stereo not given) | . | -15 | 23 | ROMK retest=0.07
CCC(=NCCOc1ccc(Cl)cc1)c1c(O)n(C)c(=O)n(C)c1=O | -3.1* | 2 | . | ROMK retest=0.066*
O=C(CN1CC=C(c2ccccc2)CC1)Nc1cc(Cl)ccc1Cl | -0.51 | -7 | 11
CCCCCSc1cc(OC)c(CCNC)cc1OC | -3.6* | -19 | .
O=C1NC(=O)C(CCc2ccncc2)(CCc2ccncc2)C(=O)N1Cc1ccccc1 | 0.022 | -11 | 24
O=C1NC(=O)N(c2ccc(Cl)cc2)C(=O)/C1=C/c1coc2ccc(O)cc2c1=O | -8* | 1 | 19
COC(=O)C1=C(c2ccc(OC)c(OC)c2)C[C@@H]2CC[C@H]1N2C(=O)NCc1ccco1 | . | -7 | .
C[C@@H]1O[C@@H](O[C@@H]2C=C3CC[C@@H]4C(CC[C@]5(C)[C@@H](c6ccc(=O)oc6)CC[C@]45O)[C@@]3(C)CC2)[C@H](O)[C@H](O)[C@H]1O (stereo not given in full) | . | 13 | .
CCC12CN3CCN(CC(C3)/C1=N/NC(=O)c1ccncc1)C2 | 0.19 | . | 6
COc1cc(/C=C/[N+](=O)[O-])ccc1O | -7* | . | 15 | ROMK retest=0.051*
CCOC(=O)C1=C(N)Oc2cc(C)oc(=O)c2C12C(=O)N1c3c(cc(OC)cc32)C(C)=CC1(C)C (stereo not given) | . | -4 | .
CN1C(=O)C(=Cc2ccc(N3CCCCC3)o2)C(=O)N(C)C1=S | -4.9* | -5 | .
COc1ccc(CCNCc2ccc(SC)cc2)cc1 | . | . | . | ROMK retest=0.062*
CC(=O)OC(C)(C)/C=C/C(=O)[C@](C)(O)[C@H]1[C@H](O)C[C@@]2(C)[C@@H]3CC=C4[C@H](C[C@H](O)C(=O)C4(C)C)[C@]3(C)C(=O)C[C@]12C | 4.7* | . | 14
Cc1c(NP(=S)(C(C)(C)C)C(C)(C)C)c(=O)n(-c2ccccc2)n1C | 0.87 | -6 | 3
CCOC(=O)C1=C(N)Oc2cc(C)oc(=O)c2C12C(=O)N1c3c(cccc32)C(C)CC1(C)C (stereo not given) | -4.8* | . | . | ROMK retest=0.06*
CN(C)C(=O)Oc1ccc(OCc2n(C)c3ccccc3[n+]2C)cc1 | -0.85 | 2 | 9
Cn1cccc1/C=C1/C(=O)NC(=O)N(C(C)(C)C)C1=O | 4.2* | -1 | 11 | ROMK retest=0.082
C=CCn1c(O)c(/C=N/NC(=O)CCCC)c(=O)[nH]c1=S | 0.84 | 4 | 15
CC(=Nc1ccccc1N)c1c(O)n(C)c(=O)n(C)c1=O | . | -6 | .
COc1ccc(CCNCc2ccc(F)cc2)cc1OC | -0.43 | . | .
CC(C)NC(C)C(=O)C12CC3CC(CC(C3)C1)C2 (stereo not given) | 1.6* | . | . | ROMK retest=?
CCCCCCn1c(O)c(/C=N/N2CCCCCC2)c(=O)[nH]c1=O | . | -13 | 12
SMILES | ROMK primary | Pf gamet viab | Calb biofilm kill | others
C=CC[C@@H](C)CC(=O)C(CCCN=[N+]=[N-])SOOc1ccccc1 (stereo not given in full) | . | 8 | .
OC(COCc1ccc(Cl)cc1)CN1CC=C(c2ccccc2)CC1 (stereo not given) | -3.3* | . | . | ROMK retest=0.06*
CCN(CC)c1ccc(/C=C/[N+](=O)[O-])cc1 | . | 13 | 11
Cn1cccc1/C=C1\C(=O)NC(=O)N(Cc2ccccc2Cl)C1=O | 0.12 | . | ?
COC(=O)C1=C(c2ccc(S(C)(=O)=O)cc2)C[C@@H]2CC[C@H]1N2C(=O)NCC1CC1 | . | 13 | .
O=C1NC(=O)N(c2ccc3c(c2)OCO3)C(=O)/C1=C\c1ccc(-c2ccccc2C(=O)O)o1 | . | -10 | 16
Brc1ccc2[nH]cc(/C=N/N3CCCCC3)c2c1 | -0.26 | . | 10
CCC(=NCCN1CCCCC1)c1c(O)n(C)c(=O)n(C)c1=O | 1.1 | . | .
COC(=O)C1=C(c2ccc(OC(F)(F)F)cc2)C[C@@H]2CC[C@H]1N2C(=O)NCCc1ccccc1 | . | 12 | .
C[C@@H]1O[C@@H](O[C@H]2C[C@@H](O)[C@]3(CO)[C@H]4[C@H](O)C[C@]5(C)[C@@H](C6COC(=O)C6)CC[C@]5(O)[C@@H]4CC[C@]3(O)C2)[C@H](O)[C@H](O)[C@H]1O (stereo not given in full) | . | . | 14 | ROMK retest=0.064*
